dFosB activator – activators of delta FosB homodimer, primary screen, biochemical, fluorescence polarization, TAMRA-CDK5 oligo, single point. Protein FosB (Mus musculus), P13346. purified delta FosB; percent of positive-control signal above neutral wells. activation, % at 25 µM. 340,000 compounds, 0.99% hits;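 active = mean activation above about 17%, with every replicate also reaching it, limit read from the data, passing the limit was not always enough; inconclusive = only one of the two conditions met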
Dyrk1A ADPGlo – rat Dyrk1A kinase inhibitors, primary screen, biochemical, single point, plate reader | ADP-Glo luminescence, NFATc1 peptide | inhibition, % at 12.5 µM | Dual specificity tyrosine-phosphorylation-regulated kinase 1A (Rattus norvegicus), Q63470 | 310,000 compounds, 0.43% hits
SR-BI uptake up – activators of SR-BI mediated DiI-HDL uptake, primary screen, ldlA[mSR-BI] CHO cells, DiI fluorescence; 320,000 compounds, 0.096% hits; activation, % at 12.5 µM; 3 h; 100 = double the neutral-control signal;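 active = mean replicate activation of at least 60% and every replicate at or above 60%; inconclusive = mean or all-replicate condition met, but not both; inactive = mean below 60% and not all replicates reaching 60%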
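Assay system: LDL receptor-deficient CHO ldlA cells overexpressing murine SR-BI / Medium: BSA-supplemented, HEPES-buffered Ham's F12, pH 7.4 / Probe or stimulus: DiI-labelled HDL at 10 µg/mL final / Timing: compound with DiI-HDL co-incubation, 3 h at 37 °C / Technique: bottom-read cell fluorescence after medium removal, ex 550/em 595 nm / Measure: HDL uptake via cellular fluorescence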
SR-BI HDL uptake – inhibitors of SR-BI mediated HDL lipid uptake, primary screen, ldlA[mSR-BI] cells, fluorescence, single point. Scavenger receptor class B member 1 (Mus musculus), Q61009. ldlA[mSR-BI] CHO cells, DiI-HDL uptake fluorescence, 3 h. AID 488896, 2010. 320,000 compounds, 0.96% hits. inhibition, % at 12.5 µM;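 active = mean replicate inhibition of at least 70% and a set share of replicates each scoring 70 or more; inconclusive = meets just one of the two criteria; inactive = fails both criteria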
Target sequence (Q61009 whole entry, looked up): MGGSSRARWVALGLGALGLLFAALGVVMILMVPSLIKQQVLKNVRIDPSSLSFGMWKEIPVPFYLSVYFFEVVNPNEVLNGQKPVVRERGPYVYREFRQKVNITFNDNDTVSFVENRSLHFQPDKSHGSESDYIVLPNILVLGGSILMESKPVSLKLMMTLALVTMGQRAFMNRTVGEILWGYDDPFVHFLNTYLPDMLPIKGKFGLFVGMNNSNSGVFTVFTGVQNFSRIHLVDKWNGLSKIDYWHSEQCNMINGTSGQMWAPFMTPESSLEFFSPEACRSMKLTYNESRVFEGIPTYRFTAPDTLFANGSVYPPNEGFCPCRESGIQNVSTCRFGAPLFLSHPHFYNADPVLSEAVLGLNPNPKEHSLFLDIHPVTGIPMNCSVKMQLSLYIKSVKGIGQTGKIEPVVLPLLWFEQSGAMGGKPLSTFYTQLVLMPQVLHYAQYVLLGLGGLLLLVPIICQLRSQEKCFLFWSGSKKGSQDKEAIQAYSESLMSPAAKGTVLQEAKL
NSD2 HMT inh – NSD2 histone methyltransferase inhibitors, primary screen, biochemical, AlphaScreen, single concentration, set 2 | Histone-lysine N-methyltransferase NSD2 (Homo sapiens), O96028 | NSD2 peptide methylation, 120 min | inhibition, % at 12.5 µM | 310,000 compounds, 0.54% hits | AID 743445, 2014
CDK5 inh – inhibitors of human CDK5/p35 kinase, primary screen, biochemical, single concentration; inhibition, % at 10 µM; Cyclin-dependent kinase 5 (Homo sapiens) + Cyclin-dependent kinase 5 activator 1 (Homo …; Recombinant CDK5/p35, ADP-Glo luminescence, 60 min; 330,000 compounds, 0.01% hits; AID 488839, 2010;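 active = highest replicate inhibition of at least 50% and at least 75% of replicates reaching 50%; inconclusive = only one of the two criteria met; inactive = both criteria failed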
DiI quencher – quenches DiI-HDL fluorescence, an SR-BI assay artifact | shares compounds with SR-BI HDL uptake | cell-free DiI-HDL fluorescence quenching, 30 min | AC50, µM (doses to about 35 µM) | 470 compounds, 20% hits | AID 540326;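 active = quenching, a falling signal, with AC50 below a set limit tied to the top valid dose, actives reach about 32 µM in these data; inconclusive = no clear call, values can overlap the other calls; inactive = rising signal, and the rest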
Numbers stand for hits; 0 = inactive; ? = inconclusive; - = no result shown. Rows were chosen to be rich in hits. Some 2.5% of all compounds tested hit in one or more screens of this group. Rule as the data show it, unless noted: active = inhibition above about 50%; inactive = the rest.

SMILES	dFosB activator	Dyrk1A ADPGlo	SR-BI uptake up	SR-BI HDL uptake	NSD2 HMT inh	CDK5 inh	DiI quencher
CC1(C)C=C2C(N(CC3CC3)C(=N)N2C(=O)OCc2ccccc2)n2c(=O)n(-c3ccccc3)c(=O)n21 (centres undefined)	-	-	-	-	0	-	-
COc1cc([N+](=O)[O-])ccc1NC(=O)Nc1cnccn1	0	-	0	0	0	0	-
Cc1cc(C)n(CC(O)COc2cccc(OCC(O)Cn3nc(C)cc3C)c2)n1 (centres undefined)	0	0	0	0	-	0	-
CCOc1ccc(CCNC(=O)Cn2ncn3nc(-c4ccc(OC)cc4)cc3c2=O)cc1	0	0	0	71.7	-	0	0
COc1ccccc1CCc1nnc(CCC(=O)N(C)Cc2cccc3cnccc23)o1	0	0	0	75.2	0	0	0
COc1ccc(N2CC(C(=O)NCCc3ccc(Cl)cc3)CC2=O)c(OC)c1 (centres undefined)	0	0	0	79.2	0	0	0
CC(C)(C)NC(=O)N1CCN(c2ncccc2C(F)(F)F)CC1	0	0	0	88.5	0	0	0
CC(=O)NCCC1CCN(C(=O)c2cc(COc3ccc(C)nc3)on2)CC1	0	0	0	76.3	0	0	0
Oc1[nH]c2ccc(Br)cc2c1N=NC(=S)Nc1ccc(F)cc1	0	0	0	0	-	0	-
CS(=O)(=O)Oc1ccc(Br)c2cccnc12	0	0	0	0	0	0	-
COc1cccc(C2/C(=C(/O)c3ccc4c(c3)OCO4)C(=O)C(=O)N2CCN2CCOCC2)c1 (centres undefined)	0	0	0	0	0	0	-
CCOc1ccc(NS(=O)(=O)c2ccc(C(=O)NNC(=O)c3ccccc3O)cc2)cc1	0	0	0	127.2	0	0	0.613µM
O=C(NNC(=O)c1ccccc1O)c1ccc(S(=O)(=O)Nc2ccccc2)cc1	0	0	0	112.8	0	0	0.4µM
COc1cccc(NC(=O)c2ccc(NC(=O)C(C)(C)C)cc2)c1	0	0	0	0	0	0	-
CCOC(=O)N1CCC(NC(=O)c2ccc3c(c2)N(Cc2ccc(F)cc2)CCS3)CC1	0	0	0	72.3	-	0	0
CCCCNc1c(-c2ccc(OC)c(Sc3ccc(OC)cc3)c2)nc2ccccn12	0	0	0	0	-	0	-
CCCCN1C(=O)C(CC(=O)NCCCCc2ccccc2)CC(C(=O)N2CCCCCC2)=C1C (centres undefined)	-	-	-	-	0	-	-
COc1ccc(N2CC(C(=O)NCCC3=CCCCC3)CC2=O)c(OC)c1 (centres undefined)	0	0	0	78.0	0	0	0
Fc1ccc(-c2cc(-c3cccs3)cc(-c3ccccc3)n2)cc1	0	0	0	82.8	0	0	0
NC1=NC[C@@H](Cc2ccc(O)cc2)N1CCc1cccc(F)c1	0	0	0	0	-	0	-
COc1cc(/C=N/N=C(/N)c2nonc2N)cc(Br)c1OCc1cccc(C)c1	0	0	0	0	0	0	-
O=C(Cn1cc(COc2cc(F)cc(F)c2)nn1)c1ccc(O)cc1	0	0	0	0	-	0	-
CCOc1ccc(NC(=O)CN2C(=O)c3cccc4cccc2c34)cc1	-	-	-	-	0	-	-
Cc1cccc(NC(=O)COC(=O)CN2C(=O)c3ccccc3C2=O)c1	-	-	-	-	0	-	-
N#CCCN(C(=O)COC(=O)CCc1c[nH]c2ccccc12)c1ccccc1	0	0	0	0	0	0	0
SMILES	dFosB activator	Dyrk1A ADPGlo	SR-BI uptake up	SR-BI HDL uptake	NSD2 HMT inh	CDK5 inh	DiI quencher
O=C(CSc1cn[nH]n1)Nc1ccc(Cl)cc1Cl	0	0	0	0	0	0	-
O=S(=O)(c1ccccc1)c1cnc(-c2ccccc2)nc1N1CCCCC1	0	0	0	?	0	0	0
COc1ccc(C2/C=C\CN(S(=O)(=O)c3ccc(C)cc3)CC(=O)N2Cc2ccc(F)cc2)cc1 (centres undefined)	0	0	0	85.8	-	0	0
CCOC(=O)C1CCN(C(=O)Cn2cnc3sc(C)c(S(=O)(=O)N4CCC(C)CC4)c3c2=O)CC1	0	0	0	?	0	0	0
O=C(Nc1cccnc1)C1Cc2c(-c3ccc4c(c3)OCO4)ccnc2O1 (centres undefined)	-	-	-	-	0	-	-
Cn1cc(/C=N/NC(=O)c2ccccc2O)c2ccccc21	0	-	0	0	0	0	-
CCCCc1nnc(NC(=O)c2ccc(OCc3c(C)noc3C)cc2)s1	0	0	0	75.3	0	0	0
COc1ccc(C2/C=C\CN(S(=O)(=O)c3ccc(C)cc3)CC(=O)N2Cc2cccc(F)c2)cc1 (centres undefined)	0	0	0	80.5	-	0	0
Oc1ccc(/C=C/c2nc(-c3ccccc3O)n(-c3ccccc3)n2)cc1	0	0	0	74.3	0	0	20.2µM
COC(=O)c1cc2c(c3c4ccccc4n(S(=O)(=O)c4ccc(OC)cc4)c13)C(=O)N(Cc1ccccc1OC)C2	-	-	-	-	0	-	-
O=C(Nc1cccnc1Cl)c1cc(-c2ccc(Cl)cc2)on1	0	0	-	-	0	0	-
Cc1ccccc1NC(=O)OCCN1CCCC12CCC(c1ccccc1)CC2 (centres undefined)	-	-	-	-	0	-	-
CC[C@]12c3[nH]c4cc(-c5ccco5)ccc4c3CCN1C(=O)[C@@H](CC(=O)NCc1ccc(OC)c(OC)c1)C[C@@H]2C(=O)N1CCN(C(=O)c2ccco2)CC1	0	-	0	74.8	-	0	0
CCC1CN(C(=O)N2CCC(C(=O)NCc3ccccc3OC)CC2)c2cc(C)ccc2O1 (centres undefined)	0	0	0	80.5	0	0	0
NC(=O)c1cc(-c2ccccc2)sc1NC(=O)CN1CCCCC1	0	0	0	73.1	0	0	0
CCc1sc(N2C(=O)C3C4CCC(C4=C(C)C)C3C2=O)nc1-c1ccccc1 (centres undefined)	0	0	0	84.1	0	0	0
COc1ccc(OC)c(CCNC(=O)c2ccc3c(c2)N(Cc2ccccc2)CCS3)c1	0	0	0	75.5	0	0	0
Cn1nc(-c2ccc(Cl)cc2)c2cc(C(=O)NCCCN3CCOCC3)sc21	0	0	0	72.2	-	0	0
COc1ccc(C(=O)Nc2cc3c4c(c2)C(C)C(=O)N4CCC3)cc1 (centres undefined)	0	0	0	0	0	0	-
